One block for each molecule: values may come before it.
Experiments:
[1] = target: Mitogen-activated protein kinase 8 (Homo sapiens) (UniProt P45983); experiment: Inhibition of human recombinant JNK1 at 500 nM related to control ULK1
[2] = target: Serine/threonine-protein kinase 38-like (Homo sapiens) (UniProt Q9Y2H1); experiment: Inhibition of human recombinant NDR2 at 500 nM in presence of ATP by radiometric assay relative to control
[3] = target: T1, Mitogen-activated protein kinase kinase kinase 2 (Homo sapiens) (UniProt Q9Y2U5); experiment: Inhibition of human recombinant MAP3K2 at 500 nM in presence of ATP by radiometric assay relative to control
T1 sequence (whole entry): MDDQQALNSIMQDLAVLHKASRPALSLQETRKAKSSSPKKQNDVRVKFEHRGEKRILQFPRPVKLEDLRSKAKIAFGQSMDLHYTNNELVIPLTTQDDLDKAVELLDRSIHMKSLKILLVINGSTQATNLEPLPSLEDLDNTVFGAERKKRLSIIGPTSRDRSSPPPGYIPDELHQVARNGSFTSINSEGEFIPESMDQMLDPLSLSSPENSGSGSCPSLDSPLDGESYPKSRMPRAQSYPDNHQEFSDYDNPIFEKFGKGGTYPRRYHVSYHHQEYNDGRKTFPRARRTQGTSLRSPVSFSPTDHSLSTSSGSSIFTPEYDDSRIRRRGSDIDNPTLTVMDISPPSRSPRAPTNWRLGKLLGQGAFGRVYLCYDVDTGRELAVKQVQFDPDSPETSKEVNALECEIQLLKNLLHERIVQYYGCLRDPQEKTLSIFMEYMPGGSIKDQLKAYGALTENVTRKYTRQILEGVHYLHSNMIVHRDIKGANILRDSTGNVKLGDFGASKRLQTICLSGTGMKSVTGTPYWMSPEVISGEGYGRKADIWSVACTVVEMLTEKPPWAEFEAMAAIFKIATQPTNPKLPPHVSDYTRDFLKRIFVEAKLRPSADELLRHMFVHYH

[4] = target: Fibroblast growth factor receptor 2 (Homo sapiens) (UniProt P21802); experiment: Inhibition of human recombinant FGFR2 at 500 nM in presence of ATP by radiometric assay relative to control
Sequence of Fibroblast growth factor receptor 2 (Homo sapiens) (P21802 22-821 limits assumed): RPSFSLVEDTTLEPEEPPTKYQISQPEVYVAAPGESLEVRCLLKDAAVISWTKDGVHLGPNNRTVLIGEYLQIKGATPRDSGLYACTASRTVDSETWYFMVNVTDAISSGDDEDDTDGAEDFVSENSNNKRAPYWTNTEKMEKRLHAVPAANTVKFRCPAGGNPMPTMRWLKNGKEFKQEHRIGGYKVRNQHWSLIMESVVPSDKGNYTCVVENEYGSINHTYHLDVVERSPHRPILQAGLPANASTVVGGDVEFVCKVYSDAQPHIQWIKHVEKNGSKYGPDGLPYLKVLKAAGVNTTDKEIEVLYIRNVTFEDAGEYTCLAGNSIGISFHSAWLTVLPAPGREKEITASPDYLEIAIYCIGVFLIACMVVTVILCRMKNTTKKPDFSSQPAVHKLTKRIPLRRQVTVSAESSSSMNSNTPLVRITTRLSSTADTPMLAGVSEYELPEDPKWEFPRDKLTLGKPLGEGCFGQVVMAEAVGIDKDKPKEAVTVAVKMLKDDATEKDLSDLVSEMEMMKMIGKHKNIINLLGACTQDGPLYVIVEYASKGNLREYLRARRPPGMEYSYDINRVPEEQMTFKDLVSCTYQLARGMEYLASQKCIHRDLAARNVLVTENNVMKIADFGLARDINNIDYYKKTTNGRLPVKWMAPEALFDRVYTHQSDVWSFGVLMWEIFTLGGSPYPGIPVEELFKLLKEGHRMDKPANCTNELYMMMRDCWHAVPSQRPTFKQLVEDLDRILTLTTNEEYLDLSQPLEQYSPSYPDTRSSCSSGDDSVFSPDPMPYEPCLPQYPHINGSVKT

[5] = target: Serine/threonine-protein kinase PRP4 homolog (Homo sapiens) (UniProt Q13523); experiment: Inhibition of human recombinant PRP4 at 500 nM in presence of ATP by radiometric assay relative to control
[6] = target: Cyclin-dependent kinase 4 (Homo sapiens) (UniProt P11802); experiment: Inhibition of human recombinant CDK4 at 500 nM in presence of ATP by radiometric assay relative to control
Sequence of Cyclin-dependent kinase 4 (Homo sapiens) (P11802 whole entry): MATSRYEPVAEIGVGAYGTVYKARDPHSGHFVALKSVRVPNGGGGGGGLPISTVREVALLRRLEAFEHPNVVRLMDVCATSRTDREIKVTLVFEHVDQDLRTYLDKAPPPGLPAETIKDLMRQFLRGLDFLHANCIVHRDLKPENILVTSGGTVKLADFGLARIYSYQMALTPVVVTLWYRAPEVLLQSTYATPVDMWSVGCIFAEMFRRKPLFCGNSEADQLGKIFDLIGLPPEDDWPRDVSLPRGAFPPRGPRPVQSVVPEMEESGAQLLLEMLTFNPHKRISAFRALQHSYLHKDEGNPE

[7] = target: Tyrosine-protein kinase CSK (Homo sapiens) (UniProt P41240); experiment: Inhibition of human recombinant CSK at 500 nM in presence of ATP by radiometric assay relative to control
Sequence of Tyrosine-protein kinase CSK (Homo sapiens) (P41240 2-450 limits assumed): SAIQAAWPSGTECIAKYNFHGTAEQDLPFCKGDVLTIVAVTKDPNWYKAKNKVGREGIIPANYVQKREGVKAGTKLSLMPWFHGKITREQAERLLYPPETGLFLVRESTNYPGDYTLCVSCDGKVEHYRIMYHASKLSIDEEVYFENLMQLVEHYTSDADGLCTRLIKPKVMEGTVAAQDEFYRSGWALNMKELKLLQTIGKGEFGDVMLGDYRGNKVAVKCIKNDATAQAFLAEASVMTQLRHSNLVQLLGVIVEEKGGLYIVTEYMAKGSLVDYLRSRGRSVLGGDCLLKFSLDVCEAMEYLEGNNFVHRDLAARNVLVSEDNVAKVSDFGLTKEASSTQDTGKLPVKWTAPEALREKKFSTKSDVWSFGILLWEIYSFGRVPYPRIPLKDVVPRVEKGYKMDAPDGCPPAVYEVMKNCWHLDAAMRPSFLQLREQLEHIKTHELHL

[8] = target: T2, Beta-adrenergic receptor kinase 1 (Homo sapiens) (UniProt P25098); experiment: Inhibition of human recombinant BARK1 at 500 nM related to control ULK1
T2 sequence (whole entry): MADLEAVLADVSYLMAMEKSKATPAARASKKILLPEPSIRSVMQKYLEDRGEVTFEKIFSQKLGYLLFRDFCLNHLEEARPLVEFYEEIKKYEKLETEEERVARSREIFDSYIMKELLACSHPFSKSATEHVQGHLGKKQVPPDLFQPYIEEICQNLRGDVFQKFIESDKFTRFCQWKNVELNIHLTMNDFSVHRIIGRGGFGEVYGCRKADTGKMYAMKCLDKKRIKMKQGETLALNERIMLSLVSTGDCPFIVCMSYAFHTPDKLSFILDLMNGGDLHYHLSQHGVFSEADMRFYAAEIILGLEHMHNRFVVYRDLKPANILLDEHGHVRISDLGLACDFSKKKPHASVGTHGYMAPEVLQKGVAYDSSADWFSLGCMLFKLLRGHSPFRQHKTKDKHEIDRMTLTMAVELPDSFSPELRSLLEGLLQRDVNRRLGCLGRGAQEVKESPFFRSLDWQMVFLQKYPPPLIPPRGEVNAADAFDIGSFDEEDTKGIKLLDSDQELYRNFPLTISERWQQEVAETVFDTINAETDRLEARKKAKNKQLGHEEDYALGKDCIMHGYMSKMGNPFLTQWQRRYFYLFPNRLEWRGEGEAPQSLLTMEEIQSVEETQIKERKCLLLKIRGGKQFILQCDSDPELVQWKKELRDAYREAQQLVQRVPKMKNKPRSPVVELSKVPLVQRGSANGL

[9] = target: Phosphorylase b kinase gamma catalytic chain, skeletal muscle/heart isoform (Homo sapiens) (UniProt Q16816); experiment: Inhibition of human recombinant PHKg1 at 40 nM related to control ULK1
[10] = target: T3, Aurora kinase A (Homo sapiens) (UniProt O14965); experiment: Inhibition of human recombinant AurA at 40 nM in presence of ATP by radiometric assay relative to control
T3 sequence (whole entry): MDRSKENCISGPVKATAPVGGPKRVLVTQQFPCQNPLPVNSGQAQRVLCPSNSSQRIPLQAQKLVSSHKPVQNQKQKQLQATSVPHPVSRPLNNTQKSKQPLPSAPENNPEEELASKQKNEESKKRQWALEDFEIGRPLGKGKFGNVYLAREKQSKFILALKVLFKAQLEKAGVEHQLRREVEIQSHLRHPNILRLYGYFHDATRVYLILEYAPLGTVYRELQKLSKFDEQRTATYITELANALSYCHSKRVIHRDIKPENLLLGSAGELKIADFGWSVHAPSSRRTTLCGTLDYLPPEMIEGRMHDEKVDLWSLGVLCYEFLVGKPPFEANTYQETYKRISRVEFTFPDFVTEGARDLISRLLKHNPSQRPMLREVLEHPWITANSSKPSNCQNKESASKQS
Outline: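 Panel of 327 recombinant human kinases, each assayed in vitro by radiometric activity assay in duplicate at a single inhibitor concentration per compound, chosen with reference to its ULK1 inhibition. Activity remaining was expressed as percent of vehicle control, and percent inhibition was calculated as 100 minus percent activity remaining.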

[11] = target: Misshapen-like kinase 1 (Homo sapiens) (UniProt Q8N4C8); experiment: Inhibition of human recombinant MINK at 40 nM related to control ULK1
[12] = target: Serine/threonine-protein kinase WNK2 (Homo sapiens) (UniProt Q9Y3S1); experiment: Inhibition of human recombinant Wnk2 at 40 nM related to control ULK1
[13] = target: Proto-oncogene tyrosine-protein kinase Src (Homo sapiens) (UniProt P12931); experiment: Inhibition of human recombinant SRC at 15 nM related to control ULK1
Sequence of Proto-oncogene tyrosine-protein kinase Src (Homo sapiens) (P12931 2-536 limits assumed): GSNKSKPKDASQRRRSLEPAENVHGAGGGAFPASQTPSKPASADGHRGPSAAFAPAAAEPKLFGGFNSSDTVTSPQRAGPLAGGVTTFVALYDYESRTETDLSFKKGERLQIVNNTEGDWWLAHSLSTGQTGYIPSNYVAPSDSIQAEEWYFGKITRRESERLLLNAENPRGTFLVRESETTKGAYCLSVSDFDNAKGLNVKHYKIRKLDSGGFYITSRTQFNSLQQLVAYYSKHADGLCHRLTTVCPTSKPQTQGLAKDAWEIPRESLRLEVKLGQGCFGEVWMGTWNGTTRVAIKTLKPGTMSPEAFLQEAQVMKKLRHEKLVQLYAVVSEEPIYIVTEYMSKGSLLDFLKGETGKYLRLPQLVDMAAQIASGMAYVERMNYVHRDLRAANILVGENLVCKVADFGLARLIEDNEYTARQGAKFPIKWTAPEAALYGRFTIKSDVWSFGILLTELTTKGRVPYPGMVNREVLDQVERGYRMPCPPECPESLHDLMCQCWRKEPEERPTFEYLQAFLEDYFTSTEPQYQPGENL

[14] = target: Macrophage-stimulating protein receptor (Homo sapiens) (UniProt Q04912); experiment: Inhibition of human recombinant RON at 15 nM related to control ULK1
Sequence of Macrophage-stimulating protein receptor (Homo sapiens) (Q04912 25-304 limits assumed): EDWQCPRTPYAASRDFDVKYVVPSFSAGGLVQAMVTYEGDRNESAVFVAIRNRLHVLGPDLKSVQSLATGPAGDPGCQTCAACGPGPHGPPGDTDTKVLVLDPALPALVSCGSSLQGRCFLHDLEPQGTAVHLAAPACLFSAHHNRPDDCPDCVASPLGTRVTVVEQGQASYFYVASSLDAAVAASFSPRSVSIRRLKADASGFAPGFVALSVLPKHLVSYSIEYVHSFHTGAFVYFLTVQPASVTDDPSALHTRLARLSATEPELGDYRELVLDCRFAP
Sequence of Macrophage-stimulating protein receptor (Homo sapiens) (Q04912 310-1400 limits assumed): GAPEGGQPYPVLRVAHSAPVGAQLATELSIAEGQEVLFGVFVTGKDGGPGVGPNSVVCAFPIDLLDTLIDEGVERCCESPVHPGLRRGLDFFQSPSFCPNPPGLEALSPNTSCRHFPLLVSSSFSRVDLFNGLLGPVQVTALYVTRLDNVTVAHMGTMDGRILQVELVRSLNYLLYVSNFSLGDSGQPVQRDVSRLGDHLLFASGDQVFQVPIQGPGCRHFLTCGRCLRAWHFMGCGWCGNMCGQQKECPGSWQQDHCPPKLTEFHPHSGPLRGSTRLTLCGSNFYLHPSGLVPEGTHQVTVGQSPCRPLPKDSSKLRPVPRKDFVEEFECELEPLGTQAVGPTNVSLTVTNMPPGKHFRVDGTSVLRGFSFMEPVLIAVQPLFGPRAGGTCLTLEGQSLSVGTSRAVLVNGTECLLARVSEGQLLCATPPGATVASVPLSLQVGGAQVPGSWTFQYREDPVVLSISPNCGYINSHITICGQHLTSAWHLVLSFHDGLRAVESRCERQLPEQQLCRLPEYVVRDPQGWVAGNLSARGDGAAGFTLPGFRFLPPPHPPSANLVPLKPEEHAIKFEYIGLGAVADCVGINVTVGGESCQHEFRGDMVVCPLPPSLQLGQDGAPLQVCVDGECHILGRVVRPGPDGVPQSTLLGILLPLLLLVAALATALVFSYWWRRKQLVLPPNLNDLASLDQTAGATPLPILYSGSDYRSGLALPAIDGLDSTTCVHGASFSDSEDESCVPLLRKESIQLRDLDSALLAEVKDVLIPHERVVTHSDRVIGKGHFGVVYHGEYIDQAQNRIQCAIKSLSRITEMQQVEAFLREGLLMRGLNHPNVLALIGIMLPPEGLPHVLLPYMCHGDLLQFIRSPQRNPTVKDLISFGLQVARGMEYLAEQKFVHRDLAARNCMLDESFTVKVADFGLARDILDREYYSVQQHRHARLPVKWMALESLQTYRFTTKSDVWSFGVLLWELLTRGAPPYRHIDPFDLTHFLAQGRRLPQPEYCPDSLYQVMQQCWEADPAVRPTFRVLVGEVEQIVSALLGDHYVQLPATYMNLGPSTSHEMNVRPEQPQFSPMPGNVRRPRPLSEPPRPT

[15] = target: BDNF/NT-3 growth factors receptor (Homo sapiens) (UniProt Q16620); experiment: Inhibition of human recombinant TRKB at 15 nM in presence of ATP by radiometric assay relative to control
Sequence of BDNF/NT-3 growth factors receptor (Homo sapiens) (Q16620 32-822 limits assumed): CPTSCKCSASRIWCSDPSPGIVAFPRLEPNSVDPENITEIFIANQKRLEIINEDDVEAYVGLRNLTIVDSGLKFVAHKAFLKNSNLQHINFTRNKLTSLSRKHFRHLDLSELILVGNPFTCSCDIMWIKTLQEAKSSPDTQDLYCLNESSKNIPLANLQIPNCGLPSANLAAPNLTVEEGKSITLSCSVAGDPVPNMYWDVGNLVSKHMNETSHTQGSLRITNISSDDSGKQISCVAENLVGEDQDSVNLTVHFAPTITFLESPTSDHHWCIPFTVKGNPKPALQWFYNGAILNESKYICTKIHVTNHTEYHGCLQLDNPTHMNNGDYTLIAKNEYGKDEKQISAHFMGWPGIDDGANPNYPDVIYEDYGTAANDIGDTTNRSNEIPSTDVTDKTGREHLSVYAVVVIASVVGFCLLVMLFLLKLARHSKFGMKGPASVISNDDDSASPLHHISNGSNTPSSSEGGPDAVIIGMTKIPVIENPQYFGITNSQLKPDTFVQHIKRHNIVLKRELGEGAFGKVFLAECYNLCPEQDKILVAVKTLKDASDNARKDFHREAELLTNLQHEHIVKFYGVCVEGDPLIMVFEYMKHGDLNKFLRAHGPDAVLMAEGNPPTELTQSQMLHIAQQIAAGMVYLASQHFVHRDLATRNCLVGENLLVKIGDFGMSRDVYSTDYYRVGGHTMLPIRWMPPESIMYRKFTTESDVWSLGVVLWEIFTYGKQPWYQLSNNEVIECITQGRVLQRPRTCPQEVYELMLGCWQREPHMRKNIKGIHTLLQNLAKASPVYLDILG

Sequence of Mitogen-activated protein kinase 8 (Homo sapiens) (P45983 whole entry): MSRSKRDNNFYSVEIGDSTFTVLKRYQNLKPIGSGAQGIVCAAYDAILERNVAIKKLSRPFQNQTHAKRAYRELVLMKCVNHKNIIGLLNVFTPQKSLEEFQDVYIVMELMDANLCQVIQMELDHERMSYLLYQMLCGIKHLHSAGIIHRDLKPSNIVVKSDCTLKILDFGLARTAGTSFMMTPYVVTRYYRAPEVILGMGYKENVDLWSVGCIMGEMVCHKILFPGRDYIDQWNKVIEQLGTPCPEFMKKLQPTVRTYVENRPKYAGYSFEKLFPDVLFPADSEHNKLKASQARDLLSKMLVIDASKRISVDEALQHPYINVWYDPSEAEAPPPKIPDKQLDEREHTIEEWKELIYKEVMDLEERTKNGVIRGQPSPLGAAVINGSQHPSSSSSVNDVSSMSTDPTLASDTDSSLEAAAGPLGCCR

fold change (FC) [1]: 0.01
inhibition [2]: 15%
inhibition [3]: 3%
inhibition [4]: 21%
inhibition [5]: 2%
inhibition [6]: 0%
inhibition [7]: 2%
fold change (FC) [8]: 0.11
Structure (SMILES): CNC(=O)c1ccccc1Oc1nc(Nc2cc(OC)c(OC)c(OC)c2)ncc1Br

fold change (FC) [9]: 0.16
inhibition [10]: 22%
fold change (FC) [11]: 0.1
fold change (FC) [12]: 0.04
Structure (SMILES): O=C(N[C@@H](C1CC1)C(F)(F)F)c1cc(-c2cnn3cc(-c4ccc(F)cc4)cnc23)cs1

fold change (FC) [13]: 0.17
fold change (FC) [14]: 0.02
inhibition [15]: 0%
Structure (SMILES): CC(C)[C@H](NC(=O)c1cc(-c2cnn3cc(-c4ccc(OCCN5CCCCC5)cc4)cnc23)cs1)C(F)(F)F
